Activity calls are given as the source filed them. The calls are words filed in the database; no cut-off is given here.
How the values were obtained:
[1] = target: T1, Sigma intracellular receptor 2 (Rattus norvegicus) (UniProt Q5U3Y7); assay: Displacement of [3H]DTG from sigma-2 receptor in rat liver membranes at 1 uM after 120 mins by microbeta scintillation counting method relative to control; assay type: cell membranes; settings: Membrane
T1 sequence (whole entry): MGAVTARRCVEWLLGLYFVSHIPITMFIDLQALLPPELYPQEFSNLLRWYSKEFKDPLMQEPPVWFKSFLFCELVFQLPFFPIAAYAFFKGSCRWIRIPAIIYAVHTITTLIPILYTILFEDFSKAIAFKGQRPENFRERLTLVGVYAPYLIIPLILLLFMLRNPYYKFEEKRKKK
Outline: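 Rat liver homogenate was the receptor source, labelled with [³H]-di-o-tolylguanidine. Excess (+)-pentazocine was added to mask σ1 sites.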

[2] = Displacement of [3H]-(+)-MK-801 from NMDA receptor PCP binding site in pig brain cortex membranes after 120 mins by microbeta scintillation counting method; assay type: cell membranes, Sus scrofa
[3] = target: T2, Sigma intracellular receptor 2 (Rattus norvegicus, UniProt Q5U3Y7); assay: Displacement of [3H]DTG from sigma-2 receptor in rat liver membranes after 120 mins by microbeta scintillation counting method; assay type: cell membranes, Membrane
T2 sequence (Q5U3Y7 whole entry): T1 sequence (whole entry)

[4] = target: 3-beta-hydroxysteroid-Delta(8),Delta(7)-isomerase (Homo sapiens) (UniProt Q15125); assay: Inhibition of sterol-delta8/delta7-isomerase in human HL60 cells assessed as accumulation of cholesta-8,14-dienol at 50 uM after 24 hrs; assay type: cell-based
Outline: (§1)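 HL-60 cells were screened for inhibition of post-squalene cholesterol-biosynthesis enzymes. Sterol pattern was checked at 1 µM test concentration, and cholesta-8,14-dienol accumulation was examined at 50 µM.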

Yarrowia lipolytica [5] = assay: Inhibition of Yarrowia lipolytica DSM 1345 sterol-delta8/delta7-isomerase assessed as change in sterol pattern at 4 ug/ml after 48 hrs by GC-MS analysis
Outline: (§2)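 Cellular assay in the model yeast Yarrowia lipolytica, with compounds at 4 µg/mL. Both growth and the sterol pattern were monitored as read-outs of fungal sterol-Δ8/Δ7-isomerase inhibition.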

Yarrowia lipolytica [6] = assay: Growth inhibition of Yarrowia lipolytica DSM 1345 at 4 ug/ml; assay type: functional; outline: as §2
[7] = target: 3-beta-hydroxysteroid-Delta(8),Delta(7)-isomerase (Homo sapiens) (UniProt Q15125); assay: Inhibition of sterol-delta8/delta7-isomerase in human HL60 cells assessed as change in sterol pattern at 1 uM after 24 hrs; assay type: cell-based; outline: as §1
[8] = target: Sigma non-opioid intracellular receptor 1 (Cavia porcellus, UniProt Q60492); assay: Displacement of [3H]-(+)-pentazocine from sigma-1 receptor in guinea pig brain membranes after 120 mins by microbeta scintillation counting method; assay type: cell membranes, Membrane
Sequence of Sigma non-opioid intracellular receptor 1 (Q60492 whole entry): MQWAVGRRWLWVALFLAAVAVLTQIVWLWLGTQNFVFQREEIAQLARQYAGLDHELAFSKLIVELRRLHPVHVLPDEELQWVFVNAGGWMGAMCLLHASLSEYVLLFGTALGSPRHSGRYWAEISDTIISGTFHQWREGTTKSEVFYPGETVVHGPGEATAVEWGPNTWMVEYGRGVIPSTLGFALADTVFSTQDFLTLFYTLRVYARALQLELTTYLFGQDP

Sequence of 3-beta-hydroxysteroid-Delta(8),Delta(7)-isomerase (Homo sapiens) (Q15125 whole entry): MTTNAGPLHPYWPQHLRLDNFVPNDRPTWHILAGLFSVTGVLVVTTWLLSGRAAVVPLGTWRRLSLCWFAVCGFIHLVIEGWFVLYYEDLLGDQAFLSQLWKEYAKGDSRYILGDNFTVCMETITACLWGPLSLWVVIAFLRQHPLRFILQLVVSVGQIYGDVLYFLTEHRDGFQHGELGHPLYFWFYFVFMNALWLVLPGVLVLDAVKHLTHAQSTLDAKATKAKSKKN

With `OCC[C@H]1Cc2ccccc2C2(CCN(Cc3ccccc3)CC2)O1` the inhibition [1] was 21% and the IC50 [2] was over 10000 nM.

Compound `OCC[C@H]1Cc2ccccc2C2(CCN(CCCc3ccccc3)CC2)O1` has a Ki [3] of 1220 nM and an IC50 [2] of over 10000 nM.

In the case of `CCCCCCCCN1CCC2(CC1)OC(CCO)Cc1ccccc12` (racemic), the inhibition [4] is reported as “Active”, the inhibition (Yarrowia lipolytica [5]) is reported as “inactive” and the “growth inhibition (GI)” value (Yarrowia lipolytica [6]) is reported as “inactive”. For the same compound, the inhibition [7] was “inactive”.

With `OCC[C@@H]1Cc2ccccc2C2(CCN(CC3CCCCC3)CC2)O1` the Ki [3] was 614 nM and the IC50 [2] was over 10000 nM.

For `OCC[C@H]1Cc2ccccc2C2(CCN(CC3CCCCC3)CC2)O1`, the Ki [3] was 510 nM and the IC50 [2] was over 10000 nM.

In the case of `CCCCCCCCN1CCC2(CC1)O[C@H](CCO)Cc1ccccc12`, the Ki [8] is reported as 56 nM, the Ki [3] is reported as 260 nM and the IC50 [2] is reported as over 10000 nM.

Work on `COC(=O)C[C@H]1Cc2ccccc2[C@@H](CCN2CCC(c3ccccc3)CC2)O1` yielded a Ki [8] of 33 nM, a Ki [3] of 525 nM and an IC50 [2] of over 10000 nM.

`OCC[C@@H]1Cc2ccccc2C2(CCN(Cc3ccccc3)CC2)O1` showed an inhibition [1] of 9% and an IC50 [2] of over 10000 nM.

Compound `FCC[C@@H]1OC2(CCN(Cc3ccccc3)CC2)c2ccccc21` has a Ki [8] of 2.3 nM.

`OCC[C@@H]1Cc2ccccc2C2(CCN(CCCc3ccccc3)CC2)O1` gave a Ki [3] of 519 nM and an IC50 [2] of over 10000 nM.

For `OCCC1Cc2ccccc2C2(CCN(CCCc3ccccc3)CC2)O1` (racemic), the inhibition [4] was “Active”, the inhibition (Yarrowia lipolytica [5]) was “inactive” and the “growth inhibition (GI)” value (Yarrowia lipolytica [6]) was “inactive”. For the same compound, the inhibition [7] was “inactive”.

Compound `COC(=O)C[C@@H]1Cc2ccccc2[C@H](CCN2CCCCC2)O1` has a Ki [8] of 860 nM, an inhibition [1] of 39% and an IC50 [2] of over 10000 nM.

Compound `COC(=O)C[C@H]1Cc2ccccc2[C@@H](CCN2CCCCC2)O1` has a Ki [8] of 556 nM, an inhibition [1] of 13% and an IC50 [2] of over 10000 nM.

In the case of `COC(=O)C[C@@H]1Cc2ccccc2[C@H](CCN2CCC(c3ccccc3)CC2)O1`, the Ki [8] is reported as 43 nM, the Ki [3] is reported as 32 nM and the IC50 [2] is reported as over 10000 nM.

In the case of `FCC[C@H]1OC2(CCN(Cc3ccccc3)CC2)c2ccccc21`, the Ki [8] is reported as 0.57 nM.

For `CCCCCCCCN1CCC2(CC1)O[C@@H](CCO)Cc1ccccc12`, the Ki [8] was 24 nM, the Ki [3] was 68 nM and the IC50 [2] was over 10000 nM.

In the case of `COC(=O)CC1Cc2ccccc2C(CCN2CCC(c3ccccc3)CC2)O1` (racemic), the inhibition [4] is reported as “Active”, the inhibition (Yarrowia lipolytica [5]) is reported as “inactive” and the “growth inhibition (GI)” value (Yarrowia lipolytica [6]) is reported as “inactive”. The inhibition [7] was “inactive”.
